# In ChEMBL document CHEMBL2331364, “A synthetic dolastatin 10 analogue suppresses microtubule dynamics, inhibits cell proliferation, and induces apoptotic cell death” (J Med Chem, 2013):
# Where a SMILES comes first, the peptide text is derived from it. [ ]: non-standard residue; d: D form. The star is where a group is joined. X1 = COC1=CC(=O)N(C(=O)[C@@H](O*)C(C)C)[C@H]1Cc1ccccc1; NMe2Val = CC(C)[C@@H](C(=O)*)N(C)C; NMeV = CN[C@H](C(=O)O)C(C)C
# Key:
# HeLa [1] = experiment: Cytotoxicity against human HeLa cells after 24 to 48 hrs by trypan blue assay; format: functional, cell-based
# How it was run: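 Cells were seeded at 1 × 10^5 cells/mL, grown 24 h at 37 °C in 5% CO2, then given vehicle (0.1% DMSO) or 1–80 nM for a further 24 or 48 h. Attached plus floating cells were counted after trypan blue staining. Percent inhibition was plotted against concentration to give IC50. Average of three independent experiments.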
# Capra hircus [2] = organism: Capra hircus; experiment: Inhibition of goat brain tubulin polymerization at 5 uM incubated for 20 mins prior to GTP addition measured for 30 mins by 90 degree light scattering-based fluorescence spectrophotometric method
# How it was run: (§1)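 Goat brain tubulin (10 μM) was preincubated with compound (5 μM; or 1, 5, 7, 10 μM) in 1 M monosodium glutamate, 3 mM MgCl2, 1 mM EGTA, 25 mM Pipes pH 6.8 on ice for 20 min. GTP (1 mM) was then added and assembly followed by 90° light scattering at 400 nm for 30 min at 37 °C. Experiment run twice.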
# SK-N-SH [3] = experiment: Cytotoxicity against human SK-N-SH cells assessed as cell death at 80 uM after 72 hrs by MTT assay; format: functional
# SK-N-SH [4] = experiment: Cytotoxicity against human SK-N-SH cells assessed as cell death at 50 uM after 72 hrs by MTT assay; format: functional
# HeLa [5] = experiment: Antiproliferative activity against human HeLa cells assessed as median dose after 24 hrs; format: functional
# How it was run: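 HeLa cells treated for 24 h with each agent alone and in combinations. The median dose (Dm) was taken from the median dose plot, and combination index was computed as CI = (D)1/(Dx)1 + (D)2/(Dx)2.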
# [6] = Inhibition of goat brain tubulin polymerization incubated for 20 mins prior to GTP addition measured for 30 mins by 90 degree light scattering-based fluorescence spectrophotometric method; parameters: species or system Capra hircus; how it was run: as §1
# HeLa [7] = experiment: Inhibition of mitosis in human HeLa cells after 24 hrs by Hoechst 33258 DNA staining assay; format: functional, cell-based
# How it was run: (§2)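 HeLa cells were treated for 24 or 48 h with compound or vehicle (0.1% DMSO). DNA was stained with Hoechst 33258 and mitotic cells were counted to give the mitotic index.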
# HeLa [8] = experiment: Inhibition of mitosis in human HeLa cells assessed as mitotic index at 100 nM after 48 hrs by Hoechst 33258 DNA staining assay (reference value: 4 +/- 0.2 %); format: functional; parameters: scale not given: the % may be the effect or the level left; how it was run: as §2
# HeLa [9] = experiment: Induction of apoptosis in human HeLa cells assessed as apoptotic cells at 700 nM after 24 hrs by annexin V-FITC/propidium iodide staining-based FACS analysis; format: functional
# How it was run: (§3)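 HeLa cells were exposed for 10 or 24 h, then stained with annexin V and propidium iodide using an apoptosis kit. Apoptotic cells were quantified by FACS. Compounds were dissolved in DMSO.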
# HeLa [10] = experiment: Inhibition of mitosis in human HeLa cells assessed as mitotic index at 100 nM after 24 hrs by Hoechst 33258 DNA staining assay (reference value: 4 +/- 0.3 %); format: functional; parameters: scale not given: the % may be the effect or the level left; how it was run: as §2
# HeLa [11] = experiment: Inhibition of mitosis in human HeLa cells assessed as mitotic index at 200 nM after 24 hrs by Hoechst 33258 DNA staining assay (reference value: 4 +/- 0.3 %); format: functional; parameters: scale not given: the % may be the effect or the level left; how it was run: as §2
# HeLa [12] = experiment: Inhibition of mitosis in human HeLa cells assessed as mitotic index at 300 nM after 24 hrs by Hoechst 33258 DNA staining assay (reference value: 4 +/- 0.3 %); format: functional; parameters: scale not given: the % may be the effect or the level left; how it was run: as §2
# HeLa [13] = experiment: Induction of apoptosis in human HeLa cells assessed as apoptotic cells at 700 nM after 10 hrs by annexin V-FITC/propidium iodide staining-based FACS analysis; format: functional; how it was run: as §3
# HeLa [14] = experiment: Inhibition of mitosis in human HeLa cells assessed as mitotic index at 200 nM after 48 hrs by Hoechst 33258 DNA staining assay (reference value: 4 +/- 0.2 %); format: functional; parameters: scale not given: the % may be the effect or the level left; how it was run: as §2
# HeLa [15] = experiment: Inhibition of mitosis in human HeLa cells assessed as mitotic index at 300 nM after 48 hrs by Hoechst 33258 DNA staining assay (reference value: 4 +/- 0.2 %); format: functional; parameters: scale not given: the % may be the effect or the level left; how it was run: as §2
# Capra hircus [16] = organism: Capra hircus; conditions: 3 uM
smiles,measurement,setting,value
CC[C@H](C)[C@@H]([C@H](CC(=O)NC[C@H]1O[C@H](C(=O)N[C@@H](Cc2ccccc2)c2nccs2)[C@@H](OC)[C@@H]1OC)OC)N(C)C(=O)[C@@H](NC(=O)[C@H](C(C)C)N(C)C)C(C)C,IC50,HeLa [1],16 nM
CC[C@H](C)[C@@H]([C@@H](CC(=O)NC[C@H]1O[C@@H](C(=O)NCCc2ccccc2)[C@@H](OC)[C@@H]1OC)OC)N(C)C(=O)[C@@H](NC(=O)[C@@H](NC)C(C)C)C(C)C,IC50,HeLa [1],15 nM
CC[C@H](C)[C@@H]([C@H](O)CC(=O)NC[C@H]1O[C@H](C(=O)NCc2ccccc2)[C@@H](OC)[C@@H]1OC)N(C)C(=O)[C@@H](NC(=O)[C@@H](NC)C(C)C)C(C)C,IC50,HeLa [1],12 nM
CC[C@H](C)[C@@H]([C@H](O)CC(=O)NC[C@H]1O[C@@H](C(=O)NCc2ccccc2)[C@@H](OC)[C@@H]1OC)N(C)C(=O)[C@@H](NC(=O)[C@@H](NC)C(C)C)C(C)C,IC50,HeLa [1],16 nM
CC[C@H](C)[C@@H]([C@H](CC(=O)NC[C@H]1O[C@H](C(=O)N[C@@H](Cc2ccccc2)c2nccs2)[C@@H](OC)[C@@H]1OC)OC)N(C)C(=O)[C@@H](NC(=O)[C@@H](NC)C(C)C)C(C)C,inhibition,Capra hircus [2],10%
same,IC50,HeLa [1],9.9 nM
CC[C@]12C=CCN3CC[C@@]4(c5cc([C@@]6(C(=O)OC)C[C@@H]7C[C@@H](C(C)(F)F)CN(Cc8c6[nH]c6ccccc86)C7)c(OC)cc5N(C)[C@H]4[C@@](O)(C(=O)OC)[C@@H]1OC(C)=O)[C@@H]32 [VINFLUNINE],Activity,SK-N-SH [3],70%
same,Activity,SK-N-SH [4],50%
COc1cc2c(c(OC)c1OC)-c1ccc(OC)c(=O)cc1[C@@H](NC(C)=O)CC2 [COLCHICINE],Activity,HeLa [5],17.8 nM
CC[C@H](C)[C@@H]([C@@H](CC(=O)N1CCC[C@H]1[C@H](OC)[C@@H](C)C(=O)N[C@@H](Cc1ccccc1)c1nccs1)OC)N(C)C(=O)[C@@H](NC(=O)[C@H](C(C)C)N(C)C)C(C)C [DOLASTATIN-10],IC50,[6],1200 nM
CC[C@H](C)[C@@H](/C=C/C(=O)NC[C@H]1O[C@@H](C(=O)N[C@@H](Cc2ccccc2)C2=NCCS2)[C@@H](OC)[C@@H]1OC)N(C)C(=O)[C@@H](NC(=O)[C@H](C(C)C)N(C)C)C(C)C,inhibition,Capra hircus [2],21%
same,IC50,HeLa [1],8.8 nM
CO[C@@H](/C(C)=C/C=C/C(C)=C/c1coc(C)n1)[C@@H](C)[C@@H]1C[C@H](O)[C@@]2(C)O[C@@H]2/C=C/[C@@H](C)[C@H]2C[C@H](CC(=O)O2)C[C@@H]2O[C@H]2C(=O)O1 [RHIZOXIN],IC50,[6],6800 nM
CC[C@H](C)[C@@H](/C=C/C(=O)NC[C@H]1O[C@@H](C(=O)N[C@@H](Cc2ccccc2)C2=NCCS2)[C@@H](OC)[C@@H]1OC)N(C)C(=O)[C@@H](NC(=O)[C@@H](NC)C(C)C)C(C)C,inhibition,Capra hircus [2],19%
same,IC50,HeLa [1],8.7 nM
COC(=O)Nc1nc2cc(C(=O)c3cccs3)ccc2[nH]1 [NOCODAZOLE],inhibition,HeLa [7],Dose-dependent effect
same,Activity,HeLa [8],14%
same,Activity,HeLa [9],50.5%
same,Activity,HeLa [10],22%
same,Activity,HeLa [11],28%
same,Activity,HeLa [12],36%
same,Activity,HeLa [13],14.7%
same,Activity,HeLa [14],13%
same,Activity,HeLa [15],11%
same,IC50,HeLa [1],178 nM
CC[C@]1(O)C[C@@H]2CN(CCc3c([nH]c4ccccc34)[C@@](C(=O)OC)(c3cc4c(cc3OC)N(C)[C@H]3[C@@](O)(C(=O)OC)[C@H](OC(C)=O)[C@]5(CC)C=CCN6CC[C@]43[C@@H]65)C2)C1 [VINBLASTINE],IC50,[6],1500 nM
same,inhibition,Capra hircus [16],50%
same,Activity,HeLa [5],2.3 nM
COC1=CC(=O)N(C(=O)[C@@H](OC(=O)[C@@H]2CCCN2C(=O)[C@@H]2CCCN2C(=O)[C@H](C(C)C)N(C)C(=O)[C@@H](NC(=O)[C@H](C(C)C)N(C)C)C(C)C)C(C)C)[C@H]1Cc1ccccc1 [DOLASTATIN 15] (NMe2Val-V[NMeV]PP-X1),IC50,[6],23000 nM
